Kir21 inh: inhibitors of mouse Kir2.1 inward-rectifier potassium channel. Inward rectifier potassium channel 2 (Mus musculus), P35561. HEK293-Kir2.1, FluxOR thallium flux fluorescence; active compounds read low. B-score at 10 µM. 0.85% of 310,000 active. AID 1672, 2009;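 active = fluorescence ratio B-score at or below minus 3 SD of library scores, with starting-brightness B-score within 2 SD, cut at about -4.2 in these data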;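 note: channel flux triggered by added potassium and thallium sulfate stimulus; B-score of peak minus minimum fluorescence over baseline after thallium stimulus; more negative B-score means stronger Kir2.1 block with less thallium influx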
Target sequence (P35561 whole entry, looked up): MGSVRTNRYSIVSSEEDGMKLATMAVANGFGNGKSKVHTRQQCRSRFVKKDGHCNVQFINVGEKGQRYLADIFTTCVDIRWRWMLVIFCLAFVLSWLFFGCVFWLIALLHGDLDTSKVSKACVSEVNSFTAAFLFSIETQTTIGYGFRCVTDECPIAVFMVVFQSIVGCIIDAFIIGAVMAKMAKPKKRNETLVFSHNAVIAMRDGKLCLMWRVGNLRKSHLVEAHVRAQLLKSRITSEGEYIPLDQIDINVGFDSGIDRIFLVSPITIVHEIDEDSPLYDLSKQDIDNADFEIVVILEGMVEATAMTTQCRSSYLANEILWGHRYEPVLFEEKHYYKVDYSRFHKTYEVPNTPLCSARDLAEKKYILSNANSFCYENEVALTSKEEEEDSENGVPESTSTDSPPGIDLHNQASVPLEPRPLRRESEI
KCNQ1 block: inhibitors of human KCNQ1 channel, primary screen, cell-based, thallium flux, high-throughput. Potassium voltage-gated channel subfamily KQT member 1 (Homo sapiens), P51787. CHO-K1 KCNQ1, FluxOR thallium flux fluorescence; active compounds read high. B-score at 10 µM. 1.3% of 310,000 active;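 active = compounds whose thallium flux B-score, printed positive for inhibition, exceeds three library SD while starting fluorescence stays within three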;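 note: channel opened by potassium depolarization with thallium stimulus after 20 min compound exposure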
KCNK9 block: KCNK9 potassium channel inhibitors, primary screen, HEK293 cells, thallium flux; Potassium channel subfamily K member 9 (Homo sapiens), Q9NPC2; FluxOR thallium flux fluorescence; active compounds read low; B-score at 10 µM; 1.2% of 310,000 active;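 active = ratio B-score over 3 SD below the library mean, with starting fluorescence within 5 SD of its mean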;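 note: negative B-score means less thallium flux so channel inhibition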
KCNQ1 act: potentiators or activators of KCNQ1 channel, primary screen, cell-based, thallium flux, high-throughput; Potassium voltage-gated channel subfamily KQT member 1 (Homo sapiens), P51787; CHO-K1 KCNQ1, thallium flux FluxOR fluorescence; active compounds read high; B-score at 10 µM; 0.35% of 310,000 active;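 active = fluorescence ratio B-score, a plate-corrected score, at least three library SD, with initial intensity B-score within 5 SD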
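assay system = CHO-K1 cells stably expressing KCNQ1 | medium = assay buffer, equal DMSO in all wells | timing = 37 °C overnight plating, 90-min dark dye load, 20-min compound pretreatment | measured by = kinetic FluxOR thallium fluorescence, 10-s 1-Hz baseline, 110-s post-stimulus read | measure = fluorescence change relative to baseline, converted to B score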
hERG protect: hERG rescue from dofetilide block, primary screen, cell-based, CHO-hERG, FluxOR thallium flux, dofetilide IC70; Voltage-gated inwardly rectifying potassium channel KCNH2 (Homo sapiens), Q12809; dofetilide IC70 present; activation (rescue from dofetilide block), less the hit threshold, % at 10 µM; 0.51% of 310,000 active; AID 1511, 2009;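 active = activation above the mean of controls blocked by dofetilide plus 5 SD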;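 note: thallium influx through hERG after potassium depolarization seen as dye fluorescence rise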
KCNK3 block: human KCNK3 channel inhibitors, primary screen, CHO cells, FluxOR thallium flux, B-score | 0.84% of 340,000 active | B-score at 10 µM | FluxOR fluorescence; active compounds read low | Potassium channel subfamily K member 3 (Homo sapiens), O14649;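 active = B-score under library mean minus 4 SD, starting fluorescence ratio at most library mean plus 5 SD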;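 note: more negative B-score means stronger inhibition of thallium flux through KCNK3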
KCNK3 confirm: retest of human KCNK3 channel inhibitors, confirmation, CHO cells, FluxOR thallium flux, triplicate | ratio percent of control, % at 10 µM | FluxOR fluorescence; 0% buffer, 100% carvedilol maximal block | 99% of 2,400 active | AID 651638, 2012 | shares compounds with KCNK3 block;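 active = ratio percent of control, averaged over triplicates, above buffer control mean plus 5 SD, cut at about 64% in these data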;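 note: ratio is the fluorescence rise from min to max over baseline after thallium stimulus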
KCNK3 noninduced: thallium flux inhibition in non-induced cells, primary screen, counter-screen for KCNK3 inhibitor project, cell-based, non-induced KCNK3 line, FluxOR thallium, triplicate | shares compounds with KCNK3 block | non-induced KCNK3 parental cells; active compounds read low | thallium flux ratio (lower = more inhibition) at 10 µM | 40% of 2,400 active | AID 651747, 2012;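 active = thallium flux ratio, averaged over three wells, more than 5 SD below the buffer control mean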;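 note: host cells are CHO cells without KCNK3 induction; ratio is peak minus trough fluorescence over baseline then normalized to buffer controls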
* hit, by the source's call; i = inactive; nt = no result given. Shown are actives, neighbours in structure and some others; about 3.7% of the full set was active somewhere.

SMILES | Kir21 inh | KCNQ1 block | KCNK9 block | KCNQ1 act | hERG protect | KCNK3 block | KCNK3 confirm | KCNK3 noninduced
CC1CN(Cc2ccccc2)C(=O)N(c2ccccc2)C1=O (centres undefined) | nt | nt | nt | nt | nt | i | nt | nt
Cc1cccc(NC(=S)N(CCN2CCOCC2)Cc2cc3cc4c(cc3[nH]c2=O)OCCO4)c1 | -1.52 | i | i | i | -14.7 | -11.8* | 91.3* | i
Cc1ccc(C)c(OCC(=O)Nc2ccccc2N2CCCC2)c1 | -3.61 | i | i | i | -14.8 | -10.3* | 104.0* | i
CC1=CC(C)(C)N(C(=O)c2ccccc2)c2ccc(C)cc21 | 0.72 | i | i | i | -11.4 | i | nt | nt
COc1cc(NC(=O)NC2Cc3ccccc3C2)cc(OC)c1 | 1.17 | i | i | i | -7.0 | i | nt | nt
O=C(OCC(=O)N1CCC(Cc2ccccc2)CC1)c1cccnc1Cl | nt | nt | nt | nt | nt | i | nt | nt
CN1CCN(CCCNC(=O)c2ccc(/C=C3/Sc4ccccc4N(Cc4cccc(Cl)c4)C3=O)cc2)CC1 | 1.12 | 11* | -7.15* | i | -19.9 | -9.42* | 117.7* | i
CC1(C)Cc2c(sc3c2c(N)nc(=S)n3Cc2ccccc2)CO1 | -0.62 | i | i | i | -7.7 | nt | nt | nt
O=C(NCC1CCCO1)C(=O)N/N=C\c1ccc2c(c1)OCO2 (centres undefined) | -0.6 | i | i | i | -7.9 | i | nt | nt
CCOc1ccc(NC(=O)CN(C)C(=O)CCCOc2ccc(Cl)c(C)c2)cc1OCC | 0.44 | i | i | i | -6.4 | -9.9* | 92.7* | i
CCCCOc1ccc(-c2nnn(C(C)(C)C(=O)OC)n2)cc1 | -0.9 | i | -6.65* | i | -8.8 | -11.3* | 96.0* | i
CCOC(=O)CC(=O)CSc1nc2c(sc(=S)n2-c2ccccc2)c(=O)[nH]1 | 0.88 | i | i | i | -9.8 | i | nt | nt
CN(C(=S)Nc1ccc(F)cc1)C(c1ccccc1)c1ccccc1 | 0.77 | i | i | i | -12.4 | -10.8* | 115.3* | i
O=C(Nc1ccccc1N1CCOCC1)c1cc2c(s1)CCCCC2 | 0.4 | i | i | i | -5.4 | -10.4* | 118.3* | i
Cc1ccc(NC(=S)N(CCN2CCOCC2)Cc2cc3cc4c(cc3[nH]c2=O)OCCO4)cc1 | 0.34 | i | i | i | -12.5 | -8.93* | 98.3* | i
CCC(C)NC(=O)[C@H]1N2C(=O)c3c(ccc(OC)c3OC)C2SC1(C)C (some centres undefined) | 0 | i | i | i | -4.3 | i | nt | nt
COc1ccccc1CNCC(O)(c1ccc(Cl)cc1)c1ccc(Cl)cc1 | -3.19 | i | i | i | -29.8 | i | nt | nt
Cc1cccc(/C=C/c2nc3ccccc3c(=O)[nH]2)c1 | -0.38 | i | i | i | -8.4 | -9.42* | 87.3* | i
CCOC(=O)c1c(C)[nH]c(C)c1C(=O)COC(=O)[C@@H](NC(=O)c1ccccc1OCC)C(C)C | 0.14 | i | i | i | -12.8 | -9.09* | 104.3* | i
CCOc1ccc(NC(=S)N(CCN2CCOCC2)Cc2cc3cc4c(cc3[nH]c2=O)OCO4)cc1 | 1.38 | i | i | i | -11.3 | i | nt | nt
O=C(Nc1ccccc1N1CCOCC1)c1cccc(NS(=O)(=O)c2ccc(F)c(F)c2)c1 | -1.22 | i | i | i | -10.4 | -8.73* | 94.3* | 0.159*
COn1c(=O)c(-c2cccs2)[n+]([O-])c2ccccc21 | -4.04 | i | i | i | -10.5 | -10.4* | 87.0* | 0.109*
O=C(NCCC(=O)N1CCN(C(=O)c2ccco2)CC1)c1ccc(Br)cc1 | 0.09 | i | i | i | -15.8 | i | nt | nt
O=S(=O)(c1ccccc1)N1CCN(Cc2ccccc2)CC1 | -0.23 | i | i | i | 1.3 | i | nt | nt
Cc1nc(SC2CC(=O)N(c3cc(Cl)cc(Cl)c3)C2=O)nc2c1CCCC2 (centres undefined) | -1.52 | i | i | i | 3.4 | -9.83* | 105.0* | 0.156*
SMILES | Kir21 inh | KCNQ1 block | KCNK9 block | KCNQ1 act | hERG protect | KCNK3 block | KCNK3 confirm | KCNK3 noninduced
COc1cc(NC(=O)c2ccc(F)cc2)c(OC)cc1NC(=O)CN1CCOCC1 | 0 | i | i | i | -7.1 | i | nt | nt
Cc1ccc(S(=O)(=O)N2C(=O)CCC2C(=O)N2CCCCC2)cc1 (centres undefined) | 0.16 | i | i | i | -12.1 | i | nt | nt
O=C1NCCN1CCN1C(=O)c2ccccc2NC1c1ccccc1 (centres undefined) | -1.63 | i | i | i | -5.8 | i | nt | nt
CN(C(=O)Nc1ccc(Cl)cc1Cl)[C@H]1c2cc(Br)ccc2OC[C@H]1CO | 0.02 | i | i | i | -9.9 | -8.93* | 99.7* | i
Cc1ccc(COC(=O)c2cccc(S(=O)(=O)N3CCCCCC3)c2)cc1 | nt | nt | nt | nt | nt | i | nt | nt
O=C1C(Cl)=C(N2CCCCCC2)C(=O)N1c1ccccc1 | -1.38 | i | i | i | -8.8 | i | nt | nt
CC(C)n1ncc2c(C(=O)Nc3cccc(C#N)c3)cc(C3CC3)nc21 | nt | nt | nt | nt | nt | -11.7* | 117.7* | 0.132*
Cc1ccc(NC(=S)N(C)C(c2ccccc2)c2ccccc2)cc1C | 1.39 | i | i | i | -7.8 | -9.05* | 133.7* | 0.122*
COc1cc2nc(Nc3ccc(C)c(C)c3)nc(N)c2cc1OC | -4.7* | i | i | i | -15.7 | -9.26* | 114.3* | i
Clc1ccccc1OCCn1nnc2ccccc21 | 0.37 | i | i | i | -4.0 | i | nt | nt
Cc1c(NC(=O)C(C)OC(=O)c2ccc(Br)o2)c(=O)n(-c2ccccc2)n1C (centres undefined) | 0.43 | i | i | i | -7.8 | i | nt | nt
Cc1ccccc1C(=O)N1CCN(C(c2ccccc2)c2ccccc2)CC1 | 0 | i | i | i | -8.8 | i | nt | nt
